Screening results from PubChem BioAssay.
A selection: hits, their analogues and other compounds. The true share with any hit is near 2.5%.
TRPML3 ag = activates the human TRPML3 channel; Q8TDD5; HEK293 TRPML3-YFP, Fluo-8 calcium fluorescence; 100% = the carbachol control signal; activation, % at 3 µM; hit rate 0.29% among 220,000; AID 1448;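 active means activation above its plate's cutoff, the mean activation of the plate's test wells plus 3 SD, cut at about 12% in these data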
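Test system: TRPML3-YFP stable HEK293 cells. Doses: single point at 3 µM. Incubation: dye loading 1 h 37 °C then 30 min ambient, 125 s read. Signal: Fluo-8 calcium dye fluorescence, ex 470-495, em 515-575 nm. Measure: percent activation from peak-to-basal fluorescence ratio, scaled between DMSO and carbachol.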
CHO parental Ca = counter-screen: ATP calcium response change in parental CHO cells | parental CHO-K1, ATP-induced calcium, Fluo-8 fluorescence | inhibition, % at 5.6 µM | AID 463079 | hit rate 0.63% among 330,000;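 active means inhibition above that plate's mean sample inhibition plus 3 SD, cut at about 26% in these data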
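Assay system: parental CHO cells; Read-out basis: percent inhibition of ATP-evoked calcium rise, normalized to controls; Benchmarks: ATP and no-ATP DMSO wells; Compound dosing: single nominal dose of 5.6 µM per compound; Signal: Fluo-8 calcium dye fluorescence; Also added: ATP as calcium-mobilizing challenge; Repeats: singlicate.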
zfTRPN1 agonist = zebrafish TRPN1 (NompC) channel agonism; HEK293 zebrafish TRPN1-YFP, Fluo-8 calcium fluorescence; 100% = response to 87 µM carbachol; activation, % at 3 µM; hit rate 0.18% among 220,000;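 active means activation above its plate's cutoff, the mean activation of test wells on that plate plus 3 SD, cut at about 19% in these data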
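Assay system: Zebrafish TRPN1-YFP in HEK293 cells | Incubation: Dye loading 1 h at 37 °C, then 30 min room temperature | Measured by: Kinetic Fluo-8 fluorescence, ex 470-495, em 515-575 nm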
OX1R antag-1 = OX1R (human) antagonism; O43613; OX1R-expressing cells, FRET antagonist read-out; inhibition, % at 6.6 µM; hit rate 1.8% among 330,000; AID 485270; in the data active means inhibition mostly above about 38%, no sharp cut-off; inactive means mostly below about 40%
Target sequence (O43613 whole entry, looked up): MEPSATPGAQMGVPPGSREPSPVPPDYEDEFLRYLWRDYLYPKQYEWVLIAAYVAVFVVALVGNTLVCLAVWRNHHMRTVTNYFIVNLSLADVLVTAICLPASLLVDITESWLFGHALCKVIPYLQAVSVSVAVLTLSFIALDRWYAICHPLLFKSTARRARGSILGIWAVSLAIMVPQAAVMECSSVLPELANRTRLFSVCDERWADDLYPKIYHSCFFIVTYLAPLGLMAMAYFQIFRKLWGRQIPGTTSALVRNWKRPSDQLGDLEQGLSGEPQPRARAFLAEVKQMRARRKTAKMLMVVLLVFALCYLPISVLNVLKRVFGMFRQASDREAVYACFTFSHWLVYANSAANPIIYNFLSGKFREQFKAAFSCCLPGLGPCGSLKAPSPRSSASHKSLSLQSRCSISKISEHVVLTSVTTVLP
OX1R antag-2 = human HCRTR1 antagonism. O43613. CHO/OX1R cells, Fluo-8 calcium fluorescence, orexin A. inhibition, % at 5 µM. hit rate 0.43% among 330,000;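 active means inhibition above its plate's threshold, mean inhibition of all tested compounds on the plate plus 3 SD, cut at about 37% in these data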
Each line names hits and unclear results; the compound was inactive in the other large screens.

COc1ccc(/C=C2\CCc3ccccc3C2=O)cc1O	none (no result: TRPML3 ag, zfTRPN1 agonist)
COc1ccc(C(=O)NC2CCCc3c2cnn3-c2cccc(C)c2C)o1 (centres undefined)	OX1R antag-1 68 (no result: TRPML3 ag, zfTRPN1 agonist)
Cc1ccc(C)c(S(=O)(=O)N2CCCOC2CNC(=O)C(=O)NCc2ccco2)c1 (centres undefined)	none
Nc1cc(S(=O)(=O)Nc2ccc(Cl)cc2)ccc1N1CCOCC1	CHO parental Ca 36
O=C(CNC(=O)c1ccccc1)N/N=C/c1cc(Br)ccc1O	none
Cc1nn(-c2ccccc2)c2sc(-c3n[nH]c(=S)o3)cc12	OX1R antag-1 41
O=C(N/N=C/c1ccccn1)c1ccc(Cl)cc1	none (no result: TRPML3 ag, zfTRPN1 agonist)
Cn1cccc1/C=C1\CCC/C(=C\c2cccn2C)C1=O	CHO parental Ca 70, OX1R antag-2 93
Cc1cc([N+](=O)[O-])ccc1NCc1ccc2ccccc2c1	none
CCC1CCCCN1C(=O)/C=C/c1ccc2c(c1)OCO2 (centres undefined)	none (no result: TRPML3 ag, zfTRPN1 agonist)
O=C(c1ccc(N2CCCCC2)c([N+](=O)[O-])c1)N1CCN(c2ccccn2)CC1	none
COc1ccc2nc(C)cc(Sc3nc4ccccc4s3)c2c1	none
Cc1nc2ccccc2c2c1C(=O)NC2=O	OX1R antag-1 39
Cc1ccc(-c2nc3c(c(SCC(=O)N4CCOCC4)n2)Cc2c(CO)cnc(C)c2O3)cc1	OX1R antag-1 38 (no result: TRPML3 ag, zfTRPN1 agonist)
CC(C)(C)c1ccc(-n2ncc3c2CCCC3NC(=O)C2(C(N)=O)CC2)cc1 (centres undefined)	CHO parental Ca 43 (no result: TRPML3 ag, zfTRPN1 agonist)
Cc1coc2c(C)c3oc(=O)c(CCC(=O)N[C@@H](C)C(=O)N[C@@H](Cc4ccccc4)C(=O)O)c(C)c3cc12	OX1R antag-1 45 (no result: TRPML3 ag, zfTRPN1 agonist)
Cc1nn(-c2ccccc2)nc1C(=O)NNC(=O)c1ccc(C(F)(F)F)cc1	none
COc1c(OC(C)=O)ccc(/C=C/c2ccc3ccccc3n2)c1[N+](=O)[O-]	OX1R antag-1 42
CC[N+](CC)(CC)CCCCOc1ccc2c(c1)C(=O)c1cc(OCCCC[N+](CC)(CC)CC)ccc1-2	OX1R antag-1 57
CC(=O)N1c2ccc(S(=O)(=O)NCCC(=O)Nc3ncccc3C)cc2CC1C (centres undefined)	none (no result: TRPML3 ag, zfTRPN1 agonist)
COc1c(OC(C)=O)c(=O)n2c3ccccc3c3ccnc1c32	OX1R antag-1 51.9 (no result: TRPML3 ag, zfTRPN1 agonist)
CCOC(=O)N1CCN(C2=C(NS(=O)(=O)c3ccccc3)C(=O)c3ccccc3C2=O)CC1	OX1R antag-1 68 (no result: TRPML3 ag, zfTRPN1 agonist)
CC(=O)OC[C@]12CC[C@H]3[C@@](C)(CC[C@H]4C(C)(C)CCC[C@]34C)[C@@H]1C[C@H](C1=CC(=O)O[C@@H]1OC(C)=O)O2	CHO parental Ca 64 (no result: TRPML3 ag, zfTRPN1 agonist)
COCCn1c(SCC(=O)Nc2ccc(OC)c(S(N)(=O)=O)c2)nc2ccccc2c1=O	none (no result: TRPML3 ag, zfTRPN1 agonist)
O=C(NCC1CCCO1)c1ccc2c(=O)n(CC3CCCO3)c(SCC(=O)N3CCCC3)nc2c1 (centres undefined)	none
COc1ccccc1Oc1ncnc2sccc12	none
C/C(=N\Nc1cccc2cccnc12)c1ccccn1	OX1R antag-1 43
Cc1cc(NC(=O)C(C)SCC(=O)OCc2ccc([N+](=O)[O-])cc2)no1 (centres undefined)	none (no result: TRPML3 ag, zfTRPN1 agonist)
CC(=O)Nc1cccc(NC(=O)c2oc3ccccc3c2C)c1	OX1R antag-1 62
CNS(=O)(=O)c1cc(Br)ccc1S(=O)c1ccccc1C(=O)O (centres undefined)	none
C(=N\n1cnnc1)/c1ccc(OCc2ccccc2)cc1	none
O=C(CSc1nc2ncc(Br)cc2[nH]1)Nc1ccccc1-c1ccccc1	none (no result: TRPML3 ag, zfTRPN1 agonist)
Nc1ncnc(Sc2ccccc2)c1[N+](=O)[O-]	OX1R antag-1 46
O=C(CN(c1cccc([N+](=O)[O-])c1)S(=O)(=O)c1ccccc1)NCc1ccccc1	none
